Paper PMC5323440 (World Journal of Gastroenterology, 2017)
Marks after values point to notes of the source that are not given here.

Tests used:
[1] = Aqueous solubility in distilled water; assay type: physicochemical; settings: 25 ± 1 °C
[2] = Partition coefficient, n-octanol/water, shake flask method; assay type: physicochemical
[3] = In vivo pharmacokinetics in plasma after oral administration; design: species or system Wistar rats; settings: rat
Procedure, shortened: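 Male Wistar rats (200-250 g, n = 6) housed in metabolic cages, fasted 24 h, water ad libitum. Single oral dose of prodrug (377.5 mg) or parent acid (270 mg) suspended in sodium CMC in saline (1 mL). Retro-orbital blood taken at 0 min, every 15 min for 1 h, bi-hourly to 12 h, and at 24 h, into EDTA tubes. Plasma quantified by HPLC against 80% human plasma calibration.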

TNBS-induced colitis = assay: TNBS-induced experimental colitis: clinical activity score rate; assay type: in vivo, Wistar rats; settings: for Clinical activity score rate, 6 d: day 6, oral treatment day 6 to 10; for Clinical activity score rate, 6 d / Clinical activity score rate, 7 d / Clinical activity score rate, 8 d / Clinical activity score rate, 9 d / Clinical activity score rate, 10 d / Clinical activity score rate, 11 d: score 0-4; for Clinical activity score rate, 7 d: day 7, oral treatment day 6 to 10; for Clinical activity score rate, 8 d: day 8, oral treatment day 6 to 10; for Clinical activity score rate, 9 d: day 9, oral treatment day 6 to 10; for Clinical activity score rate, 10 d: day 10, oral treatment day 6 to 10; for Clinical activity score rate, 11 d: day 11, after oral treatment day 6 to 10
Procedure, shortened: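 Male Wistar rats (200-230 g, n = 6/group), starved 48 h, given intrarectal TNBS 100 mg/kg in 50% v/v ethanol (0.25 mL) on day 3. Oral dosing days 6-10 as 1% sodium CMC suspension, equimolar to parent acid. Weight loss, stool consistency and rectal bleeding each scored 0-4 daily and averaged per group. Two-way ANOVA with Bonferroni versus disease control.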

myeloperoxidase (MPO) = assay: TNBS-induced experimental colitis: colonic MPO activity; assay type: in vivo, Wistar rats; settings: TNBS colitis rats, day 11, oral treatment day 6 to 10
Procedure, shortened: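 Colon dissected on day 11 from TNBS-colitic male Wistar rats (intrarectal TNBS 100 mg/kg in 50% ethanol on day 3; oral dosing in 1% sodium CMC days 6-10; n = 6). MPO assayed by a published method, one unit degrading […] hydrogen peroxide at 25 °C. Reported as […]; one-way ANOVA with Dunnett's test.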

[4] = released from SLZ in the colon; cited from earlier work
chronic UC = chronic UC patients ref 24; cited from earlier work

Row | Aq. Solubility [1] | log Poct [2] | Time of disappearance of BBA from blood [3] [h] | Time of first appearance of BBA in blood [3] [min] | Time of maximum BBA in blood [3] [min] | Compound | Clinical activity score rate, 6 d (TNBS-induced colitis) | Clinical activity score rate, 7 d (TNBS-induced colitis) | Clinical activity score rate, 8 d (TNBS-induced colitis) | Clinical activity score rate, 9 d (TNBS-induced colitis) | Clinical activity score rate, 10 d (TNBS-induced colitis) | Clinical activity score rate, 11 d (TNBS-induced colitis) | Minimized clinical activity score rate (TNBS-induced colitis; oral treatment day 6 to 10) [%] | Colonic MPO activity (myeloperoxidase (MPO)) [mU/100 mg tissue] | Fraction entering circulation by absorption from large intestine [4] [%] | Remission rate (chronic UC) [%]
1 | practically insoluble | 9.3 | 24 | 30 | 240 | C[C@H]1[C@H](C)CC[C@]2(C)CC[C@]3(C)C(=CC[C@@H]4[C@@]5(C)CC[C@@H](O)[C@](C)(C(=O)O)[C@@H]5CC[C@]43C)[C@H]12 [BBA, β-boswellic acid] | 2.77 ± 1.34 | 3.00 ± 1.00 | 2.33 ± 0.57 | 1.99 ± 0.66 | 1.33 ± 1.15 | 0.99 ± 1.10 ^e | 79 | 60.71 |  | 
2 |  |  |  |  |  | N[C@@H](Cc1c[nH]cn1)C(=O)O [H, L-histidine] | 2.33 ± 0.67 | 2.55 ± 0.50 | 2.88 ± 0.83 | 2.77 ± 0.69 | 2.60 ± 0.82 | 2.00 ± 1.00^NS |  |  |  | 
3 |  |  |  |  |  | N[C@H](Cc1ccccc1)C(=O)O [P, D-phenylalanine] | 2.22 ± 0.83 | 2.55 ± 0.50 | 3.16 ± 1.04 | 3.33 ± 1.15 | 2.66 ± 1.44 | 2.27 ± 1.13^NS |  |  |  | 
4 |  |  |  |  |  | Nc1ccc(O)c(C(=O)O)c1 [Prodrug 5-ASA, 5-aminosalicylate] |  |  |  |  |  |  |  |  | 30 | 
5 |  |  |  |  |  | O=C(O)c1cc(/N=N/c2ccc(S(=O)(=O)Nc3ccccn3)cc2)ccc1O [SLZ, Sulfasalazine] | 2.88 ± 0.83 | 2.44 ± 0.50 | 1.61 ± 1.13 | 1.11 ± 1.01 | 0.72 ± 0.75 | 0.38 ± 0.60 ^e |  | 36.21 |  | 75
6 |  |  |  |  |  | N[C@@H](Cc1c[nH]c2ccccc12)C(=O)O [T, L-tryptophan] | 2.44 ± 0.69 | 2.60 ± 0.58 | 2.94 ± 0.82 | 2.66 ± 0.66 | 2.16 ± 1.08 | 1.88 ± 1.17 ^a |  |  |  | 
7 |  |  |  |  |  | N[C@@H](Cc1ccc(O)cc1)C(=O)O [TY, L-tyrosine] | 2.11 ± 0.84 | 2.55 ± 0.50 | 3.22 ± 1.07 | 3.33 ± 1.15 | 2.72 ± 1.49 | 2.33 ± 1.45^NS |  |  |  | 
